Measurements reported in ChEMBL document CHEMBL4616672, “Inhibiting Matrix Metalloproteinase-2 Activation by Perturbing Protein-Protein Interactions Using a Cyclic Peptide” (J Med Chem, 2020).
The source made the active and inactive calls. *1 amine or outer side, *2 acyl side, *3 side chain or, on linkers, in order; H or OH if unused. Where a SMILES comes first, the peptide text is derived from it. Bridges are numbered along the chain shown (N, C = ends). Triazole bridges read from a SMILES are 1,4-linked. [ ]: non-standard residue; d: D form. The star is where a group is joined. RhodamineB = CCN(CC)c1ccc2c(-c3ccccc3C(=O)*)c3ccc(=[N+](CC)CC)cc-3oc2c1; Lys(N3) = [N-]=[N+]=NCCCC[C@H](N)C(=O)O; X1 = O=C([C@H](Cc1c[nH]nn1)N[*:1])[*:2]; NMeGABA = CN(CCCC(=O)[*:2])[*:1]; Pra = C#CC[C@H](N)C(=O)O

Tests used:
[1] = target: T1, 72 kDa type IV collagenase (Homo sapiens, UniProt P08253); assay: Binding affinity to N-terminal (His6)-MBP tagged full-length human proMMP2 expressed in Escherichia coli BL21(DE3) RIL assessed as reduction in Rhod-cy(WPHPY binding incubated for 30 mins by fluorescence polarization assay
How it was run: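 Competitive fluorescence polarization in PBS. Recombinant tag-free full-length proMMP2 (TEV-cleaved after nickel purification, then ion-exchange and size exclusion) and Rhod-cy(WPHPY) each held at 100 nM, with unlabeled ligand titrated. Read as FP. Triplicate individually prepared samples averaged, reported as mean ± SD. Each experiment repeated at least three times on different days.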

[2] = target: T1, 72 kDa type IV collagenase; assay: Binding affinity to […] expressed in Escherichia coli BL21(DE3) RIL incubated for 30 mins by fluorescence polarization assay
[3] = system: Matrix metalloproteinase-2 (Homo sapiens); assay: Inhibition of proMMP2 activation in human WM115 cells assessed as decrease in cell invasion at 1 nM to 1 uM incubated for 24 hrs by transwell cell invasion assay
[4] = target: T1, 72 kDa type IV collagenase; assay: Inhibition of MMP2 in human WM115 cells at 0.1 nM to 1 uM incubated for 5 mins using MMP2-specific fluorogenic substrate by fluorescence based assay; format: cell-based
How it was run: (§1)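 WM115 serum-free 24 h conditioned medium, concentrated and normalized by BCA. 10 μg protein in TNC buffer (50 mM Tris, 0.15 M NaCl, 10 mM CaCl2, pH 7.5) with compound in PBS, equilibrated 5 min at 37 °C. MMP2-specific fluorogenic substrate (3 μM) added, 20 min at 37 °C, read at Ex 325/Em 393 nm. For the TIMP2 condition, recombinant TIMP2 (10 μL of 1 μg/μL) added to all mixtures. Triplicates, three repeats.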

[5] = system: Matrix metalloproteinase-2 (Homo sapiens); assay: Inhibition of proMMP2 activation in human WM115 cells assessed as decrease in cell numbers in wound region at 1 nM to 1 uM incubated for 24 hrs by wound-healing scratch assay
[6] = target: Matrix metalloproteinase-9 (Homo sapiens) (UniProt P14780); assay: Inhibition of proMMP9 activation in human WM115 cells assessed as reduction in MMP9 activity at 0.1 nM to 1 uM incubated for 24 hrs using enzyme-specific fluorogenic substrate by fluorescence based assay; format: cell-based
How it was run: (§2)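 WM115 cells grown to 80% confluency, then cultured 24 h in serum-free medium containing compound (no-compound control). Medium concentrated and BCA-normalized. 10 μg protein in TNC buffer (pH 7.5) with MMP2- or MMP9-specific fluorogenic substrate (3 μM), incubated 20 min at 37 °C, fluorescence read at Ex 325/Em 393 nm. Triplicates, three repeats.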

[7] = target: T1, 72 kDa type IV collagenase; assay: Inhibition of proMMP2 activation in human WM115 cells assessed as reduction in MMP2 activity at 0.1 nM to 1 uM incubated for 24 hrs using enzyme-specific fluorogenic substrate by fluorescence based assay; format: cell-based; how it was run: as §2
[8] = target: T1, 72 kDa type IV collagenase; assay: Inhibition of proMMP2 activation in human WM115 cells assessed as reduction in MMP2 activity at 0.1 nM to 1 uM incubated for 24 hrs by gelatin zymography; format: cell-based
How it was run: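 WM115 cells (600k per well) seeded 8 h in full medium, then 24 h at 37 °C in serum-free medium with compound. Medium concentrated and normalized to 10 μg/mL protein. Run on 7.5% gelatin gel, washed in Triton X-100 buffer, incubated 20 h at 37 °C in CaCl2/ZnCl2 buffer, then Coomassie stained. Three independent experiments.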

[9] = target: T1, 72 kDa type IV collagenase; assay: Binding affinity to catalytic domain of proMMP2 in human WM115 cells assessed as reduction in TIMP2-mediated inhibition of MMP2 enzyme activity at 0.1 nM to 1 uM incubated for 5 mins using MMP2-specific fluorogenic substrate by fluorescence based assay; format: cell-based; how it was run: as §1
[10] = target: T1, 72 kDa type IV collagenase; assay: Inhibition of proMMP2 activation in human WM115 cells assessed as reduction in MMP2 protein expression incubated for 24 hrs by Western blot analysis; format: cell-based
How it was run: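 WM115 cells treated 24 h in serum-free medium with compound (PBS control). Conditioned medium immunoblotted for MMP2 with HRP secondary and chemiluminescent detection. Three independent blots, each with medium from a fresh cell batch.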

[11] = target: T1, 72 kDa type IV collagenase; assay: Binding affinity to of proMMP2 in human WM115 cells assessed as reduction in cell membrane association of proMMP at 10 nM incubated for 15 hrs by immunofluorescence based confocal microscopy
How it was run: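 WM115 cells in full medium exposed to 10 nM for 15 h, fixed in 4% paraformaldehyde without permeabilization and blocked in 5% goat serum. Stained overnight at 4 °C with anti-MMP2 (1:500), then Alexa Fluor 594 anti-rabbit (1:2000). Confocal imaging; single-cell intensity quantified over thirty cells per image. Three repeats.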

[12] = target: T1, 72 kDa type IV collagenase; assay: Binding affinity to hemopexin domain of proMMP2 in human WM115 cells assessed as inhibition of TIMP2-MMP2 interaction using surface immobilized recombinant TIMP incubated for 1 hr by ELISA based competitive binding assay; format: cell-based
How it was run: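 His-tagged recombinant TIMP2 (9 pmol/well) captured on Ni-coated wells, blocked with His6 peptide. WM115 serum-free 24 h conditioned medium, concentrated (10 kDa cutoff), mixed with compound in PBS (PBS control) and incubated 1 h at room temperature with shaking. Bound MMP2 detected with anti-MMP2 rabbit mAb, HRP secondary and chemiluminescence. Triplicates averaged, experiment repeated three times.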

Chain of Matrix metalloproteinase-9 (Homo sapiens) (P14780 whole entry): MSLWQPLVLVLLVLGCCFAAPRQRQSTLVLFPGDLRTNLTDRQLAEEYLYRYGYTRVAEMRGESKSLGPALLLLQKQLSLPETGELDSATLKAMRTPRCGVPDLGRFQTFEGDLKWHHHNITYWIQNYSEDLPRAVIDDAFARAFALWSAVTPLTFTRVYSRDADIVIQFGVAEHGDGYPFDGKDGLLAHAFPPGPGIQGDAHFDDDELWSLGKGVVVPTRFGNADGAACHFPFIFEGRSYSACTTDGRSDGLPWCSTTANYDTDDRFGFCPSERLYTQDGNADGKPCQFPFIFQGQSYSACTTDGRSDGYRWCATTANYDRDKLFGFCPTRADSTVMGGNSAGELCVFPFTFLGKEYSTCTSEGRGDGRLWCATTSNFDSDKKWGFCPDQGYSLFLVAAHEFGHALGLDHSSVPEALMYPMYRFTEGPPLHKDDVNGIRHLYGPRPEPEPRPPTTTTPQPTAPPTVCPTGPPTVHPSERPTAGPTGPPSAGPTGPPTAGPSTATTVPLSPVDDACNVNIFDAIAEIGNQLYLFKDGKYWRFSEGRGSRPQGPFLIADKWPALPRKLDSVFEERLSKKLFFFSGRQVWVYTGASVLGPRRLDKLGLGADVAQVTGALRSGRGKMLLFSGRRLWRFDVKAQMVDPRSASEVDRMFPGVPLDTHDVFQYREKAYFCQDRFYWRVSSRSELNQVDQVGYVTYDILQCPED
T1 sequence (P08253 whole entry): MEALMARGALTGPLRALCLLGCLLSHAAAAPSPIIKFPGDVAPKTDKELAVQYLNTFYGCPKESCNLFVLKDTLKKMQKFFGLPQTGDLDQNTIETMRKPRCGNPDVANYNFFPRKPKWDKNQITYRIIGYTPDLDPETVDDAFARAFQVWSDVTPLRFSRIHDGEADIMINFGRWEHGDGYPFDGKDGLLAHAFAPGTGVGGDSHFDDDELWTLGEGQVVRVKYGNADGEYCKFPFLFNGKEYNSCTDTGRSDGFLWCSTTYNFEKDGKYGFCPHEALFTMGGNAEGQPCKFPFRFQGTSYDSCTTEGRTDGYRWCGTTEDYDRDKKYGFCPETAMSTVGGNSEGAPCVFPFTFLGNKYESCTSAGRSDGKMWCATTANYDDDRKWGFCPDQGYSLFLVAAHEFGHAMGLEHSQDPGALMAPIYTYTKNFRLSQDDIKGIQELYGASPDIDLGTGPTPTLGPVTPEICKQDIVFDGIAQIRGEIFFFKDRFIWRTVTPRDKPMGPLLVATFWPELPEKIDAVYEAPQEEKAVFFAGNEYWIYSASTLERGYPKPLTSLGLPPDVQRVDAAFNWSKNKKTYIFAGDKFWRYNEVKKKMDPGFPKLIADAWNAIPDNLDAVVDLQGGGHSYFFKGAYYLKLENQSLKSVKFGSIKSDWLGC

C[C@@H]1NC(=O)[C@@H]2CCCN2C(=O)[C@H](Cc2c[nH]cn2)NC(=O)[C@@H]2CCCN2C(=O)[C@H](Cc2c[nH]c3ccccc23)NC(=O)[C@@H](N)Cc2cn(nn2)CCCC[C@@H](C(N)=O)NC1=O (H-[Pra]WPHPA[Lys(N3)]-NH2; triazole 1-7)
Activity [1]: Active

CCN(CC)c1ccc2c(-c3ccccc3C(=O)N(C)CCCC(=O)N[C@H]3Cc4cn(nn4)CCCC[C@@H](C(N)=O)NC(=O)[C@H](Cc4ccc(O)cc4)NC(=O)[C@@H]4CCCN4C(=O)[C@H](Cc4c[nH]cn4)NC(=O)[C@@H]4CCCN4C(=O)[C@H](Cc4c[nH]c5ccccc45)NC3=O)c3ccc(=[N+](CC)CC)cc-3oc2c1 (RhodamineB-[NMeGABA][Pra]WPHPY[Lys(N3)]-NH2; triazole 2-8)
Activity [1]: Active | Kd [2]: 0.28 µM

C[C@@H]1NC(=O)[C@@H]2CCCN2C(=O)[C@H](Cc2c[nH]c3ccccc23)NC(=O)[C@@H](N)Cc2cn(nn2)CCCC[C@@H](C(N)=O)NC(=O)[C@H](Cc2ccc(O)cc2)NC(=O)[C@@H]2CCCN2C1=O (H-[Pra]WPAPY[Lys(N3)]-NH2; triazole 1-7)
Activity [1]: Active

NC(=O)[C@@H]1CCCCn2cc(nn2)C[C@H](N)C(=O)N[C@@H](Cc2c[nH]c3ccccc23)C(=O)N2CCC[C@H]2C(=O)N[C@@H](Cc2c[nH]cn2)C(=O)N2CCC[C@H]2C(=O)N[C@@H](Cc2ccc(O)cc2)C(=O)N1 (H-[Pra]WPHPY[Lys(N3)]-NH2; triazole 1-7)
inhibition [3]: Active | inhibition [4]: inactive | inhibition [5]: Active | inhibition [6]: inactive | inhibition [7]: Active | inhibition [8]: Dose-dependent effect | Activity [9]: inactive | inhibition [10]: Dose-dependent effect | Activity [11]: Active | Activity [12]: Active

C[C@@H]1NC(=O)[C@H](Cc2c[nH]c3ccccc23)NC(=O)[C@@H](N)Cc2cn(nn2)CCCC[C@@H](C(N)=O)NC(=O)[C@H](Cc2ccc(O)cc2)NC(=O)[C@@H]2CCCN2C(=O)[C@H](Cc2c[nH]cn2)NC1=O (H-[Pra]WAHPY[Lys(N3)]-NH2; triazole 1-7)
Activity [1]: Active

C[C@@H]1NC(=O)[C@@H](N)Cc2cn(nn2)CCCC[C@@H](C(N)=O)NC(=O)[C@H](Cc2ccc(O)cc2)NC(=O)[C@@H]2CCCN2C(=O)[C@H](Cc2c[nH]cn2)NC(=O)[C@@H]2CCCN2C1=O (H-[Pra]APHPY[Lys(N3)]-NH2; triazole 1-7)
Activity [1]: Active

C[C@@H]1NC(=O)[C@H](Cc2c[nH]cn2)NC(=O)[C@@H]2CCCN2C(=O)[C@H](Cc2c[nH]c3ccccc23)NC(=O)[C@@H](N)Cc2cn(nn2)CCCC[C@@H](C(N)=O)NC(=O)[C@H](Cc2ccc(O)cc2)NC1=O (H-[Pra]WPHAY[Lys(N3)]-NH2; triazole 1-7)
Activity [1]: Active

NCCCC[C@H](NC(=O)[C@H](Cc1ccc(O)cc1)NC(=O)[C@@H]1CCCN1C(=O)[C@H](Cc1c[nH]cn1)NC(=O)[C@@H]1CCCN1C(=O)[C@H](Cc1c[nH]c2ccccc12)NC(=O)[C@@H](N)Cc1c[nH]nn1)C(N)=O (H-[X1]WPHPYK-NH2)
inhibition [7]: inactive
